# Laboratory results as given in ChEMBL document CHEMBL1125377, “Phenothiazines as lipid peroxidation inhibitors and cytoprotective agents” (1992).
# Species on record: Oryctolagus cuniculus
# Test: In vitro inhibition of iron-dependent peroxidation of rabbit brain vesicular membrane lipids
# Assay type: functional
# Conditions: not given
# Procedure, shortened: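 Rabbit brain homogenized 10% w/v in 25 mM Tris-HCl with 0.15 M KCl, pH 7.5, spun 10000g for 15 min. The supernatant was given the agent in DMSO and incubated with ADP (220 μM) and FeCl3 (2 μM) at 37 °C for 1 h; the control was not incubated. TBARS read at 532 nm as MDA against a standard curve. Reported as MIC, the minimum tested concentration giving ≥50% inhibition.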
row,MIC [µM],Compound
1,0.26,CN(C)CCOc1ccc2c(c1)Nc1ccccc1S2.CS(=O)(=O)O
2,0.093,CN(C)CCOc1ccc2c(c1)Nc1ccccc1S2.Cl

# Same assay, conditions: Oryctolagus cuniculus; read-out: MIC
row,Compound,MIC [µM]
1,CN(C)CCCOc1ccc2c(c1)Nc1ccccc1S2,0.14
2,CN(C)CCOc1ccc2c(c1C(=O)N(C)C)Nc1ccccc1S2,2.5
3,COc1ccc2c(c1C(=O)NCCN(C)C)Nc1ccccc1S2,2.6
4,CN(C)CCOc1ccc2c(c1)N(C)c1ccccc1S2,21
5,CN(C)CCCOc1ccc2c(c1)Sc1ccccc1N2,0.089
6,CN(C)CCCN1c2ccccc2Sc2ccc(Cl)cc21 [CHLORPROMAZINE],10
7,c1ccc2c(c1)Nc1ccccc1S2 [PHENOTHIAZINE],0.15

# Other lines, results leading:
row,MIC [µM],Compound
1,0.18,NCCOc1ccc2c(c1)Nc1ccccc1S2
2,0.068,OCCN1CCN(CCOc2ccc3c(c2)Nc2ccccc2S3)CC1
3,0.056,CN(C)CCOc1ccc2c(c1)Sc1ccccc1N2
4,0.17,OCCN1CCN(CCCc2ccc3c(c2)Nc2ccccc2S3)CC1
